IC50 and EC50 data for ten molecules are collected here from ChEMBL document CHEMBL1138697, “Development of a new class of potential antiatherosclerosis agents: NO-donor antioxidants” (Bioorg Med Chem Lett, 2004).

pEC50, pIC50: −log10 of the molar value.

Assay [1] is filed under the species Rattus norvegicus. The assay is described as follows: Tested for inhibition of ferrous salt/ascorbate induced lipidic peroxidation of membrane lipid of rat hepatocytes. It is filed as functional. To be noted: Hepatocyte. In a few lines:
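Rat liver microsomes (male Wistar, 200-250 g) were prepared by differential centrifugation and used at 2 mg prot/mL. Incubation was at 37°C, pH 7.4, Tris-HCl/KCl, with 100 μM ascorbate and compounds in DMSO (≤5%). TBARS were read at 543 nm against an MDA standard, using the 30-min plateau. IC50 came from % inhibition vs control by non-linear regression.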

Assay [2] is filed under the species Rattus norvegicus. The assay is described as follows: Vasodilating activity in rat aorta strip in absence of 1H-[1,2,4]oxadiazolo[4,3-a]quinoxalin-1-one (ODQ). It is filed as functional, organism-based. In short, it runs like this:
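Rat aortic strips were precontracted with 1 μM L-phenylephrine and relaxation was measured. The method follows an earlier published procedure with minor changes.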

Assay [3] is filed under the species Rattus norvegicus. The assay is described as follows: Vasodilating activity in rat aorta strip in presence of 1H-[1,2,4]oxadiazolo[4,3-a]quinoxalin-1-one (ODQ). It is filed as functional, organism-based. In short, it runs like this:
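Rat aortic strips were precontracted with 1 μM L-phenylephrine. ODQ 1 μM was added to the bath at least 5 min before contraction, in a separate series of experiments, and relaxation was then measured.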

On to `Cc1c(C)c2c(c(C)c1O)CCC(C)(C)O2` [APC-100], for which the pIC50 in assay [1] was 6.77.

On to `O=S(=O)(c1ccccc1)c1c(OCCCc2ccc(O)cc2)no[n+]1[O-]`, for which the pIC50 in assay [1] was 4.33. For the same molecule, the pEC50 in assay [2] is 8.00; in assay [3], 6.44.

For the molecule `O=[N+]([O-])OCCCc1ccc(O)cc1`, the pIC50 in assay [1] is 3.84. This molecule gave a negative logarithm of the EC50 (pEC50) in assay [2] of 6.00.

Consider `Cc1ccc(O)cc1` [p-CRESOL], for which the negative-log IC50 (pIC50) in assay [1] is 3.54.

In the case of `CC(C)(C)c1cc(CCCOc2no[n+]([O-])c2S(=O)(=O)c2ccccc2)cc(C(C)(C)C)c1O`, the pIC50 in assay [1] is 5.70. Moreover, the figures for the negative logarithm of the EC50 (pEC50) in assay [2] and in assay [3] were 6.96 and 5.32, respectively.

Regarding `Cc1cc(C(C)(C)C)c(O)c(C(C)(C)C)c1` [BUTYLATED HYDROXYTOLUENE], the negative logarithm of the IC50 (pIC50) in assay [1] is 5.77.

For `CC(C)(C)c1cc(CCCO[N+](=O)[O-])cc(C(C)(C)C)c1O`, the negative-log IC50 (pIC50) in assay [1] is 5.70. The negative logarithm of the EC50 (pEC50) in assay [2] is 4.40.

`Cc1c(C)c2c(c(C)c1O)CCC(C)(COCCCO[N+](=O)[O-])O2` (stereo unspecified): the negative logarithm of the IC50 (pIC50) in assay [1] is 6.82. Besides, in assay [2], the negative logarithm of the EC50 (pEC50) was 5.92.

For `CCOc1no[n+]([O-])c1S(=O)(=O)c1ccccc1`, in assay [1], the pIC50 was 3.96. The negative-log EC50 (pEC50) is 8.00 in assay [2] and 5.92 in assay [3].

`Cc1c(C)c2c(c(C)c1O)CCC(C)(COc1no[n+]([O-])c1S(=O)(=O)c1ccccc1)O2` (stereo unspecified): the negative logarithm of the IC50 (pIC50) in assay [1] was 6.31. The negative-log EC50 (pEC50) was 7.40 in assay [2] and 6.17 in assay [3].
